{"data": "Assay results of several laboratories", "note": "Each line is one published result; the experiments were not run side by side."}
{"Compound": "COc1c2c(cc3c1OCO3)[C@]13C=C[C@H](OC)C[C@@H]1[N@](C2)C[C@H]3OC(=O)c1ccco1", "cell line": "SAOS-2", "assay": "cell growth or viability, WST-1", "quantity": "IC50", "result": "> 10 µM"}
{"Compound": "C1COCCN1.COc1ccc(/C=C\\c2cc(I)c(OC)c(I)c2)cc1OP(=O)(O)O", "cell line": "MCF7", "assay": "cell growth or viability, SRB", "conditions": "48 h", "quantity": "GI50", "result": "0.066 µg/mL"}
{"Compound": "C/C1=C/C(=O)O[C@@H]2C[C@@H](CC[C@H](C)/C=C\\C=C\\CC1)O[C@@](O)([C@@H]1CSC(=O)N1)C2", "cell line": "MCF7", "assay": "cell growth or viability, MTT", "conditions": "72 h", "quantity": "IC50", "result": "0.48 µM"}
{"Compound": "O=c1ccc2cc3ccoc3cc2o1", "cell line": "HEp-2", "assay": "cell growth or viability, WST-1", "conditions": "48 h", "quantity": "IC50", "result": "20.5 µM"}
{"Compound": "C[C@@H](O)[C@H](NC(=O)[C@H](CCCNC(=N)N)NC(=O)[C@H](CC(N)=O)NC(=O)[C@H](CC(N)=O)NC(=O)[C@@H](N)CCCNC(=N)N)C(=O)N[C@@H](CO)C(=O)NCC(=O)N[C@@H](Cc1ccccc1)C(=O)N[C@@H](CCCCN)C(=O)N[C@@H](Cc1c[nH]c2ccccc12)C(=O)O", "cell line": "THP-1", "assay": "cell growth or viability, ATP luminescence", "conditions": "48 h", "quantity": "IC50", "result": "1.8 µM"}
{"Compound": "C=CC(=O)Nc1cc(Nc2nccc(-c3cn(C)c4ccccc34)n2)c(OC)cc1N(C)CCN(C)C", "cell line": "Calu-3", "assay": "cell growth or viability", "conditions": "72 h", "quantity": "IC50", "result": "0.65 µM"}
{"Compound": "c1ccc([C@@H]2C[C@H]2NC2CCNCC2)cc1", "cell line": "TF-1a", "assay": "cell growth or viability, resazurin", "conditions": "96 h", "quantity": "EC50", "result": "0.00155 µM"}
{"Compound": "O=c1ccc2ccc3occc3c2o1", "cell line": "HEp-2", "assay": "cell growth or viability, WST-1", "conditions": "48 h", "quantity": "IC50", "result": "11.5 µM"}
{"Compound": "COc1cc2c3c(n(CCCNCCO)c(=O)c2cc1OC)-c1cc2c(cc1C3=O)OCO2", "cell line": "MCF7", "assay": "cell growth or viability, SRB", "quantity": "GI50", "result": "< 0.01 µM"}
{"Compound": "CCN1C(=O)SCC1C1(OC)CC2CC(CCC(C)C=CC=CCCC(C)=CC(=O)O2)O1 (stereo not drawn)", "cell line": "MCF7", "assay": "cell growth or viability, MTT", "conditions": "72 h", "quantity": "IC50", "result": "20.6 µM"}
{"Compound": "COc1cc2c3c(n(CCCN4CCOCC4)c(=O)c2cc1OC)-c1cc2c(cc1C3=O)OCO2", "cell line": "P388", "assay": "cell growth or viability", "conditions": "72 h", "quantity": "IC50", "result": "0.154 µg/mL"}
{"Compound": "Cc1c2ccncc2c(C)c2c1[nH]c1ccccc12", "cell line": "THP-1", "assay": "TNF-α release, inhibitor", "conditions": "17 h, LPS-stimulated", "quantity": "IC50", "result": "1.57 µM"}
{"Compound": "N.N.[Cl][Pt][Cl]", "cell line": "MCF7", "assay": "cell growth or viability, SRB", "quantity": "EC50", "result": "3.6 µM"}
{"Compound": "CCCCCCCC(=O)SCC/C=C/[C@@H]1CC(=O)NCc2nc(cs2)C2=N[C@@](C)(CS2)C(=O)N[C@@H](C(C)C)C(=O)O1", "cell line": "SW-620", "assay": "cell growth or viability, resazurin", "conditions": "48 h", "quantity": "IC50", "result": "0.0265 µM"}
{"Compound": "Cn1cncc1[C@@](N)(c1ccc(Cl)cc1)c1ccc2c(c1)c(-c1cccc(Cl)c1)cc(=O)n2C", "cell line": "FaDu", "assay": "cell growth or viability", "conditions": "72 h", "quantity": "IC50", "result": "2.73 µM"}
{"Compound": "CC(C)[C@H](N)C(=O)N1CCC[C@H]1B(O)O", "cell line": "THP-1", "assay": "cell growth or viability, ATP luminescence", "conditions": "48 h", "quantity": "IC50", "result": "0.206 µM"}
{"Compound": "CC(C)[C@@H]1NC(=O)[C@H](CO)NC(=O)[C@H](CO)NC(=O)[C@H](CO)N(C)C(=O)[C@H](CC(=O)O)NC(=O)[C@H](CO)NC(=O)[C@H](Cc2ccccc2)NC(=O)CSC[C@@H](C(=O)NCC(N)=O)NC(=O)[C@H](CC(N)=O)NC(=O)[C@H](CCCNC(=N)N)NC(=O)[C@H](C)NC(=O)[C@H](Cc2ccc(-c3ccccc3)cc2)NC(=O)[C@H](CC(N)=O)NC(=O)[C@@H]2CCCN2C1=O", "cell line": "SJSA-1", "assay": "cell growth or viability", "quantity": "EC50", "result": "> 30 µM"}
{"Compound": "COc1c2c(cc3c1OCO3)[C@]13C=C[C@H](OC)C[C@@H]1[N@](C2)C[C@H]3OC(=O)c1ccoc1", "cell line": "SAOS-2", "assay": "cell growth or viability, WST-1", "quantity": "IC50", "result": "> 10 µM"}
